Rows were chosen to be rich in hits. Some 5.4% of all compounds tested hit in one or more screens of this group.
Ecoli WT expand: growth inhibitors of E. coli BW25113 wild type | OD600 absorbance | growth inhibition, % at 100 µM | hit rate 0.15% among 98,000 | AID 710;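 active = growth inhibition above about 50% at one test dose, limit read from the data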;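 note: growth measured after 20 h incubation at 37 °C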
HePTP inh: human HePTP phosphatase inhibition. inhibition, % at 20 µM. hit rate 0.64% among 110,000. AID 521. recombinant HePTP phosphatase activity, OD absorbance. P35236; in the data active = inhibition above about 50%;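 note: plate controls were vehicle for no effect and reference inhibitor for full effect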
PostGolgi ctrl: yeast control strain growth, post-Golgi counter-screen; efflux-deficient yeast background strain, growth absorbance A615, 16 h; inhibition, % at 10 µM; hit rate 5% among 98,000; AID 738
PLAP activator: activators of human placental alkaline phosphatase; hit rate 1.2% among 96,000; P05187; AID 696; purified PLAP enzyme, luminescent substrate read-out; hits give high values; activation fold at 20 µM; in the data active = activation fold above about 2
Target sequence (P05187 whole entry, looked up): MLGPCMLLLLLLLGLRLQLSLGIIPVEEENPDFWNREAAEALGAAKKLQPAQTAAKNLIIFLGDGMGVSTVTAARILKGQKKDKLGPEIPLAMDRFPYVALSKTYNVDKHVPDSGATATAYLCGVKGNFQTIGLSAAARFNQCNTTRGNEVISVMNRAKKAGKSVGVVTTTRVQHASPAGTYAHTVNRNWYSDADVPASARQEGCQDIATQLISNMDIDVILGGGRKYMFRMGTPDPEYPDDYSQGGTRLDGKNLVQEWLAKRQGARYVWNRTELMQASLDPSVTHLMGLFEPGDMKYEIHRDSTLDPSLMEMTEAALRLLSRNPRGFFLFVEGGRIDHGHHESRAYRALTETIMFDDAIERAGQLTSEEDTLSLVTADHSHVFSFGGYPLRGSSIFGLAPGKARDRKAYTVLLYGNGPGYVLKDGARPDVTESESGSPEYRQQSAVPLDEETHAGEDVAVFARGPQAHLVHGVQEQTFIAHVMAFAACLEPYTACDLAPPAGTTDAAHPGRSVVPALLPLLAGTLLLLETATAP
PostGolgi yeast: growth inhibition of a yeast mutant, post-Golgi transport screen. post-Golgi transport phenotypic cell assay. inhibition, % at 10 µM. hit rate 0.9% among 98,000. AID 739;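 note: yeast cells grown in 1536-well plates; yeast grown about 18 h at 30C before absorbance read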
Ecoli tolC: growth inhibitors of E. coli BW25113 tolC mutant | OD615 | growth inhibition, % at 10 µM (by protocol) | hit rate 2.2% among 65,000 | AID 573;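 active = growth inhibition at or above a cutoff equal to the mean over every tested compound plus 3 SD, cut at about 60% in these data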;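 note: growth measured after 20 h incubation at 37 °C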
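Signal: optical density read at 615 nm; Assay system: E. coli ΔtolC::kan strain BW25113; Times: 20 h incubation with compound, 37 °C; Dosing: 10 µM final, single dose.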
The depositor's hits bear a star; / = no result shown. Cut-off read from the data, not from the text of the source, unless noted: active = inhibition above about 30%; inactive = the rest.

SMILES | Ecoli WT expand | HePTP inh | PostGolgi ctrl | PLAP activator | PostGolgi yeast | Ecoli tolC
O=C(O)C(c1ccccc1)N1C(=O)/C(=C/C=C/c2ccccc2)SC1=S (stereo not given) | / | 19.9 | / | / | / | /
Cc1cc(C)c(N2C(=O)NC(=O)/C(=C/c3ccc([N+](=O)[O-])o3)C2=O)c(C)c1 | / | 76.4* | / | / | / | /
Cc1cc(C)c(Cn2cnc(-c3ccc([N+](=O)[O-])cc3)c2)c(C)c1 | -4.0 | / | 32.5* | 0.9 | -6.6 | /
O=C(Nc1ccccn1)c1ccc(NC(=O)c2ccco2)cc1 | -21.0 | 1.8 | 35.0* | 0.9 | 4.2 | -31.9
O=C1CC(N2CCN(Cc3ccc4c(c3)OCO4)CC2)C(=O)N1c1ccccc1 (stereo not given) | 0.0 | 2.5 | 40.0* | 1.3 | -0.5 | -1.9
CCOC(=O)c1cnc(-n2nc(C)cc2C)nc1N(CC)CC | -3.0 | -6.2 | 17.8 | 1.2 | -0.5 | 63.2*
O=C(OCC(=O)N1CCN(C(=O)c2ccco2)CC1)c1ccccc1C(=O)c1ccccc1 | -3.0 | -11.0 | 2.8 | 1.3 | 4.2 | -0.5
COC(=O)CSc1nnc(CNc2ccc(Cl)cc2)n1-c1ccccc1 | 3.0 | / | 64.9* | 1.2 | 62.6* | /
CCOC(=O)C1=C(CSc2nc3ccccc3s2)NC(=O)NC1c1ccc(OC)cc1 (stereo not given) | -10.0 | / | 42.1* | 1.2 | -0.3 | /
CCC1SC2=NC(C)=C(C(=O)OC)C(c3ccc(C)cc3)N2C1=O (stereo not given) | 0.0 | -6.4 | 42.4* | 1.5 | -13.1 | 3.1
O=C(Nc1ccc(OC(F)(F)F)cc1)c1ccc(OCc2ccccc2)cc1 | / | 7.8 | / | / | / | /
CCn1c(SCc2nc3sc(C(=O)O)c(C)c3c(=O)[nH]2)nc2ccccc21 | 2.0 | / | -0.1 | 2.3* | 16.0 | /
Cc1occc1C(=O)NNC(=O)Cc1ccccc1 | 12.0 | / | 6.6 | 1.1 | -1.1 | /
CC(=O)c1ccccc1OCC(O)CN1CCN(C(c2ccccc2)c2ccccc2)CC1 (stereo not given) | -3.0 | 4.2 | 9.5 | 1.9 | 12.7 | 74.2*
COCCN(CCOC)S(=O)(=O)c1ccc(C(=O)Nc2nnc(C3CC3)o2)cc1 | -1.0 | 4.9 | 6.8 | 1.4 | 7.6 | -8.9
CC(C)c1cc(Br)ccc1OCCCN1C(=O)NC(C)(C)C1=O | -6.0 | / | 37.5* | 1.6 | -4.2 | /
Cc1cc(NC(=O)c2cnn3c(C(F)F)cc(C4CC4)nc23)no1 | -7.0 | 3.2 | 14.7 | 1.1 | -3.3 | 7.1
COc1cc2c(cc1NS(=O)(=O)N1CCCCC1)oc1ccccc12 | -9.0 | / | 68.2* | 1.5 | 20.6 | /
Cc1cccc(NC(=O)N(Cc2nc3ccccc3c(=O)[nH]2)C2CCCC2)c1 | 3.0 | 10.4 | -6.2 | 1.2 | 13.6 | 37.2
COc1ccc(Cc2nn3c(-c4ccccc4Br)nnc3s2)cc1 | -10.0 | 4.8 | 44.8* | 1.3 | 1.5 | 43.5
Cc1c(C#N)c(N)c(C(=O)c2ccccc2)n1-c1ccccc1 | / | 70.3* | / | / | / | /
CCOC(=O)c1ccc(NC(=NC)SC2CC(=O)N(c3ccccc3F)C2=O)cc1 (stereo not given) | / | -2.2 | / | / | / | /
CC(C)COc1ccc(C(=O)N2CCCCCC2)cc1 | / | 2.5 | / | / | / | /
Cc1cccc(/C=c2\s/c(=C\C(=O)C(C)(C)C)[nH]c2=O)c1 | -10.0 | / | 35.7* | 1.1 | -4.5 | /
Cc1cccc(C)c1NC(=O)C(c1cccs1)N(Cc1ccco1)C(=O)Cn1nnc2ccccc21 (stereo not given) | -12.0 | -1.9 | 17.6 | 0.8 | -3.6 | 64.3*
SMILES | Ecoli WT expand | HePTP inh | PostGolgi ctrl | PLAP activator | PostGolgi yeast | Ecoli tolC
CCOc1ccccc1/C=N/NC(=O)c1ccccc1[N+](=O)[O-] | / | 7.5 | / | / | / | /
O=C(COc1ccc(Cl)cc1)Nc1ccc(N2CCN(C(=O)c3ccco3)CC2)cc1 | -6.0 | / | 13.2 | 0.8 | 88.2* | /
Cc1[nH]n2c(=O)c3c(nc2c1-c1ccc(Cl)cc1)CCC3 | -5.0 | -0.7 | 1.9 | 1.1 | -1.1 | 99.8*
Cc1onc(-c2ccccc2Cl)c1C(=O)N1CCN(c2ccccc2F)CC1 | / | 103.6* | / | / | / | /
COc1ccc(/C=N\N2CCN(c3ccc(Cl)cc3)CC2)cc1O | / | 7.1 | / | / | / | /
Cc1ccc2c(c1)c1c3n2CCN(CC(O)CNCN2CCCCCC2)C3CCC1 (stereo not given) | / | 6.1 | / | / | / | /
COc1ccc(C(=O)NC(C)c2nnc(SCc3ccc(Cl)c(Cl)c3)n2C)cc1 (stereo not given) | -11.0 | / | 10.4 | 1.1 | 32.9* | /
O=C(CCSc1ccccc1)NCCN1CCOCC1 | 9.0 | 11.0 | 39.0* | 1 | -4.3 | -13.3
COc1cccc(-c2cnc(NCc3cc(Cl)ccc3O)n2C)c1 | 21.0 | 3.4 | 71.0* | / | -7.1 | -20.5
CCOC(=O)c1c(NC(=O)c2cc3cc(Br)ccc3oc2=O)sc(C(C)=O)c1C | / | -0.7 | / | / | / | /
CN1C(=O)OC(C)(CCc2ccccc2)C1(C)O (stereo not given) | -1.0 | -5.6 | 3.2 | 1 | -3.0 | 10.4
Clc1ccc2[nH]c3c(c2c1)CCc1cn[nH]c1-3 | 78.0* | 6.0 | 57.3* | 1.1 | 74.0* | 100.0*
CSCCOC(=O)C1=C(C)NC(=O)CC1c1ccccc1Cl (stereo not given) | 13.0 | 6.9 | 8.2 | 1.1 | -4.8 | 62.5*
N/C(=N\S(=O)(=O)c1ccc(Cl)cc1)c1ccc(Cl)cc1 | / | -2.6 | / | / | / | /
COc1ccc(-c2nnc(NC(=O)c3ccco3)s2)cc1OC | / | 5.9 | / | / | / | /
O=C1CC(SC(=Nc2ccccc2)Nc2ccccc2)C(=O)N1c1ccc(Cl)cc1 (stereo not given) | -6.0 | / | 0.1 | 1 | -2.7 | /
COc1cc(/C=N/NC(=O)c2cccc(I)c2)ccc1OC(C)=O | / | -0.6 | / | / | / | /
COc1ccc(Cn2nnnc2C(C(C)C)N2CCc3ccccc32)cc1 (stereo not given) | -4.0 | 9.3 | 27.7 | 1.1 | -1.0 | 72.6*
Cc1ccc(C(=O)N/C(=C/c2ccc(Br)cc2)C(=O)NCC(=O)O)cc1 | / | 5.7 | / | / | / | /
Cc1cc(Cl)cc(Cl)c1OCCOc1cccc2cccnc12 | -5.0 | / | 31.9* | 0.8 | -9.5 | /
COc1ccccc1/C=C/C=N/NC(=O)c1cc(-c2ccc(C)cc2)n[nH]1 | / | 3.0 | / | / | / | /
COc1ccc(OC)c(S(=O)(=O)Nc2ccc(O)c(Sc3ncn[nH]3)c2)c1 | -1.0 | -6.8 | 42.8* | 1.5 | -5.0 | 0.0
COc1ccccc1Cc1noc(-c2ccccc2Cl)n1 | / | 0.7 | / | / | / | /
C/C(=C1/SC(N2CCCC2)=NC1=O)c1ccc(Br)cc1 | 20.0 | 6.0 | 32.6* | 1.4 | -0.9 | 25.1
C=C(C)C1CC=C(CN2CCC(C(=O)OCC)CC2)CC1 (stereo not given) | 4.0 | 1.5 | 14.7 | 1.5 | 78.3* | -7.1
COc1cc(/C=C2/SC(=S)NC2=O)cc(Cl)c1OCc1ccccc1F | / | -2.4 | / | / | / | /
Cc1sc2nc(C(C)C)nc(SCC(=O)N3CCN(C(=O)c4ccco4)CC3)c2c1C | -4.0 | -5.3 | 41.0* | 1.4 | 1.9 | 32.2
CCOc1ccc(NC(=O)CN(C)CC(=O)Nc2cc(Cl)ccc2C#N)cc1OCC | 4.0 | / | 6.0 | 2.1* | -3.8 | /

Source: PubChem
